According to ChEMBL document CHEMBL4011617, “Ugi Reaction-Derived α-Acyl Aminocarboxamides Bind to Phosphatidylinositol 3-Kinase-Related Kinases, Inhibit HSF1-Dependent Heat Shock Response, and Induce Apoptosis in Multiple Myeloma Cells” (J Med Chem, 2017):
Calls of active or inactive are those of the source. No cut-off for these calls is given here.

What was measured:
[1] = system: INA-6; experiment: Induction of apoptosis in human INA-6 cells at 6.3 to 8.6 uM after 72 hrs by annexin V-FITC/propidium iodide staining-based flow cytometry method; assay type: functional, cell-based
In short: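 INA-6 cells incubated three days with DMSO or increasing compound concentrations. Viability read by annexin V-FITC/propidium iodide staining and flow cytometry. Double-negative (viable) fractions used to fit dose-response curves from three independent experiments; mean ± SD reported.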

[2] = system: INA-6; experiment: Downregulation of NVP-AUY922-induced HSF-1 protein expression in human INA-6 cells at 25 uM preincubated for 4 hrs followed by NVP-AUY922 addition measured after 4 hrs by Western blot method; assay type: functional, cell-based
In short: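 INA-6 cells were pre-treated with compound for 4 h, then co-treated with the HSP90 inhibitor NVP-AUY922 for an additional 4 h. Cells were harvested and blotted for HSP72, HSP27, HSF1 or phospho-HSF1, with β-actin as the loading control. DMSO-only cells served as the negative control and NVP-AUY922-only cells as the positive control.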

[3] = biological target: T1, Heat shock factor protein 1 (Homo sapiens) (UniProt Q00613); experiment: Inhibition of NVP-AUY922-induced HSF-1 phosphorylation at S326 residue in human INA-6 cells at 25 uM preincubated for 4 hrs followed by NVP-AUY922 addition measured after 4 hrs by Western blotting method; assay type: cell-based
T1 sequence (whole entry): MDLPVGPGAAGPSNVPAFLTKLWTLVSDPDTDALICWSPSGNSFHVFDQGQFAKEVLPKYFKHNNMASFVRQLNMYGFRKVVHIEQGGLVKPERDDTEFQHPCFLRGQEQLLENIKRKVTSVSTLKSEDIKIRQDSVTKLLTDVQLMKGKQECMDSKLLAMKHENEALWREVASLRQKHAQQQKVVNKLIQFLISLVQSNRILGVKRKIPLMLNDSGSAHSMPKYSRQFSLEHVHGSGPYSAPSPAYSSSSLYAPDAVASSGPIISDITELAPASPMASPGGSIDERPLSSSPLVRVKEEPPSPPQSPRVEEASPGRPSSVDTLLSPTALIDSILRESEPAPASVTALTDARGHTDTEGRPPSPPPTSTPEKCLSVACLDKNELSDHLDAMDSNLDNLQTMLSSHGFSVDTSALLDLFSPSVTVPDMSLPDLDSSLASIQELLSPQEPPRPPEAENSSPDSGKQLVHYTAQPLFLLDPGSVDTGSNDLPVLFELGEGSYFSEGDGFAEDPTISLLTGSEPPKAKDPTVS
In short: (§1)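 INA-6 myeloma cells pretreated with test compound for 4 h, then co-treated with the HSP90 inhibitor/HSR inducer NVP-AUY922 for a further 4 h. Cells harvested; HSP72, HSP27, HSF1 or phospho-HSF1 probed by Western blot with β-actin as loading control. DMSO-only cells were the negative control; NVP-AUY922-only cells were the positive control.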

[4] = system: INA-6; experiment: Inhibition of heat shock response in human INA-6 cells assessed as reduction in HSF-1 mediated upregulation of the heat shock protein HSP72 at 25 uM preincubated for 4 hrs followed by HSP90 inhibitor and HSR inducer NVP-AUY922 addition measured after 4 hrs by Western blot method; assay type: functional, cell-based; in short: as §1
[5] = system: INA-6; experiment: Inhibition of heat shock response in human INA-6 cells assessed as reduction in HSF-1 mediated upregulation of the heat shock protein HSP72 at 25 uM preincubated for 4 hrs followed by HSP90 inhibitor and HSR inducer NVP-AUY922 addition measured after 4 hrs by ELISA; assay type: functional, cell-based
In short: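 HSP72 quantified by ELISA in the same protein lysates used for Western blots. INA-6 cells received compound for 4 h, then NVP-AUY922 co-treatment for 4 h more to stimulate HSF1. DMSO-only and NVP-AUY922-only cells served as negative and positive controls.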

[6] = system: INA-6; experiment: Inhibition of heat shock response in human INA-6 cells assessed as reduction in HSF-1 mediated upregulation of the heat shock protein HSP27 at 25 uM preincubated for 4 hrs followed by HSP90 inhibitor and HSR inducer NVP-AUY922 addition measured after 4 hrs by Western blot method; assay type: functional, cell-based; in short: as §1
[7] = system: INA-6; experiment: Effect on NVP-AUY922-induced HSF-1 mRNA expression in human INA-6 cells at 25 uM preincubated for 4 hrs followed by NVP-AUY922 addition measured after 4 hrs by RT-PCR method; assay type: functional, cell-based
In short: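 INA-6 cells exposed to compound for 4 h, then co-treated with 10 nM NVP-AUY922 for another 4 h. Total RNA isolated; HSP27, HSP72 and HSF1 transcripts measured by real-time PCR and normalized to α-tubulin. Means and standard deviations from three independent experiments.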

[8] = system: INA-6; experiment: Induction of apoptosis in human INA-6 cells preincubated for 4 hrs followed by NVP-AUY922 addition measured after 68 hrs by annexin V-FITC/propidium iodide staining-based flow cytometry method; assay type: functional, cell-based
In short: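 INA-6 cells received DMSO or test compound for 72 h. At 4 h, DMSO or 10 nM NVP-AUY922 was added for the remaining 68 h. Viable fraction measured by annexin V-FITC/PI flow cytometry and expressed relative to the matching DMSO controls; means ± SD of three independent experiments.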

[9] = system: INA-6; experiment: Inhibition of heat shock response in human INA-6 cells assessed as reduction in HSF-1 mediated upregulation of the heat shock protein HSP27 at 25 uM preincubated for 4 hrs followed by HSP90 inhibitor and HSR inducer NVP-AUY922 addition measured after 4 hrs
[10] = system: INA-6; experiment: Inhibition of heat shock response in human INA-6 cells assessed as reduction in HSF-1 mediated upregulation of the HSP72 protein expression at 10 uM preincubated for 4 hrs followed by HSP90 inhibitor and HSR inducer NVP-AUY922 addition measured after 4 hrs by Western blot method; assay type: functional, cell-based
In short: (§2)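 INA-6 cells given the dual DNA-PK/mTOR inhibitor NU7441 for 4 h, then co-treated with 10 nM NVP-AUY922 for 4 h more. Protein lysates analysed by Western blot for HSF1, phospho-HSF1, HSP72 and HSP27, with α-tubulin as loading control.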

[11] = system: INA-6; experiment: Inhibition of heat shock response in human INA-6 cells assessed as reduction in HSF-1 mediated upregulation of the HSP72 mRNA expression at 10 uM preincubated for 4 hrs followed by HSP90 inhibitor and HSR inducer NVP-AUY922 addition measured after 4 hrs by RT-PCR method; assay type: functional, cell-based
In short: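 Cells pretreated 4 h with NU7441, then 10 nM NVP-AUY922 added for 4 h. Total mRNA isolated; HSF1 and HSP72 levels determined by RT-PCR and normalized to α-tubulin.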

[12] = system: INA-6; experiment: Downregulation of NVP-AUY922-induced HSF-1 protein expression in human INA-6 cells at 10 uM preincubated for 4 hrs followed by NVP-AUY922 addition measured after 4 hrs by Western blot method; assay type: functional, cell-based
In short: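 INA-6 cells received the dual DNA-PK/mTOR inhibitor for 4 h, then 10 nM NVP-AUY922 was added for another 4 h. Protein lysates were Western blotted for HSF1, phospho-HSF1, HSP72 and HSP27, with α-tubulin as the loading control.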

[13] = system: INA-6; experiment: Downregulation of NVP-AUY922-induced HSF-1 mRNA expression in human INA-6 cells at 10 uM preincubated for 4 hrs followed by NVP-AUY922 addition measured after 4 hrs by RT-PCR method; assay type: functional, cell-based
In short: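 INA-6 myeloma cells were treated with the dual DNA-PK/mTOR inhibitor for 4 h, then co-treated with 10 nM NVP-AUY922 for a further 4 h. Total RNA was isolated and HSF1 and HSP72 mRNA was measured by RT-PCR. Values were normalized to α-tubulin.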

[14] = biological target: T1, Heat shock factor protein 1 (Homo sapiens); experiment: Inhibition of NVP-AUY922-induced HSF-1 phosphorylation in human INA-6 cells at 10 uM preincubated for 4 hrs followed by NVP-AUY922 addition measured after 4 hrs by Western blot method; assay type: cell-based; in short: as §2

Structure (SMILES)	Activity [1]	Activity [2]	inhibition [3]	inhibition [4]	inhibition [5]	inhibition [6]	Activity [7]	Activity [8]	inhibition [9]	inhibition [10]	inhibition [11]	Activity [12]	Activity [13]	inhibition [14]
NCCOCCOCCNCCOc1ccc(C(C(=O)NCc2ccccc2)N(C(=O)CCc2ccccc2)C2CC2)cc1 (centres undefined)	Active	Active	Active	Active	Active	Active	inactive	Active	Active					
O=c1cc(N2CCOCC2)oc2c(-c3cccc4c3sc3ccccc34)cccc12										Active	Active	Active	Active	Active
